The source made the active and inactive calls.
Assays:
Mus musculus [1] = experiment: Anticonvulsant activity by using a standard maximal electroshock test (MES) in mice, by 100 mg/kg intraperitoneal administration of the compound; I=inactive, 0-10% block; type: functional, organism-based; set-up: dose 100 mg/kg
In short: (§1)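 Supramaximal electroshock: 50-mA current (60 Hz, 0.20 s) via corneal electrodes induced hind-limb tonic extension; inhibition of this component scored as activity. Mice dosed ip and/or po in aqueous solution or suspension (ca. 0.1% Tween 80, distilled water). Tested at 30, 60, 120 and 240 min (sometimes 45 min); ten mice per time point.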

Mus musculus [2] = experiment: Anticonvulsant activity following p.o. administration by standard maximal electroshock test in mice.; type: functional; settings: po; in short: as §1
Mus musculus [3] = experiment: Percentage block of the hind-limb tonic-extensor seizure was determined after application of an electric shock to mice for 60 min followed by 100 mg/kg intraperitoneal dose; type: functional; in short: as §1
Mus musculus [4] = experiment: Percentage block of the hind-limb tonic-extensor seizure was determined after application of an electric shock to mice for 120 min followed by 100 mg/kg intraperitoneal dose; type: functional; in short: as §1
Mus musculus [5] = experiment: Percentage block of the hind-limb tonic-extensor seizure was determined after application of an electric shock to mice for 120 min followed by 200 mg/kg peroral dose; type: functional; settings: route oral; in short: as §1
Mus musculus [6] = experiment: Percentage block of the hind-limb tonic-extensor seizure was determined after application of an electric shock to mice for 30 min followed by 100 mg/kg intraperitoneal dose; type: functional; in short: as §1
Mus musculus [7] = experiment: Percentage block of the hind-limb tonic-extensor seizure was determined after application of an electric shock to mice for 30 min followed by 200 mg/kg peroral dose; type: functional; settings: route oral; in short: as §1
Mus musculus [8] = experiment: Percentage block of the hind-limb tonic-extensor seizure was determined after application of an electric shock to mice for 240 min followed by 100 mg/kg intraperitoneal dose; type: functional; in short: as §1
Mus musculus [9] = experiment: Percentage block of the hind-limb tonic-extensor seizure was determined after application of an electric shock to mice for 240 min followed by 200 mg/kg peroral dose; type: functional; settings: route oral; in short: as §1
Mus musculus [10] = experiment: Percentage block of the hind-limb tonic-extensor seizure was determined after application of an electric shock to mice for 60 min followed by 200 mg/kg peroral dose; type: functional; settings: route oral
In short: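 Mouse MES test: supramaximal seizure from a 50-mA current (60 Hz, 0.20-s) through corneal electrodes. […] Ten mice per time point. Compound given in aqueous solution or in suspension in ca. 0.1% Tween 80 and distilled water. Free food and water except during testing.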

Mus musculus [11] = experiment: Anticonvulsant activity by using a standard maximal electroshock test (MES) in mice, by 100 mg/kg intraperitoneal administration of the compound; i =inactive; type: functional, organism-based; set-up: dose 100 mg/kg; in short: as §1
Mus musculus [12] = experiment: Anticonvulsant activity by using a standard maximal electroshock test (MES) in mice, by intraperitoneal administration of the compound; type: functional; settings: ip; in short: as §1
Mus musculus [13] = experiment: Anticonvulsant activity by using a standard maximal electroshock test (MES) in mice, by 200 mg/kg peroral administration of the compound; I=inactive, 0-10% block; type: functional, organism-based; set-up: dose 200 mg/kg; in short: as §1
Mus musculus [14] = experiment: Anticonvulsant activity by using a standard maximal electroshock test (MEST) in mice, by 100 mg/kg intraperitoneal administration of the compound; I=inactive; type: functional, organism-based; set-up: dose 100 mg/kg
In short: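 Threshold electroshock: 8-mA current (60 Hz, 0.25 s) via ear-clip electrodes, the CS97 in these mice, induced hind-limb tonic extension; inhibition scored as activity. Mice given drug intraperitoneally in aqueous solution or suspension (ca. 0.1% Tween 80, distilled water). Tested at 30 min, sometimes also 240 min; ten mice per time point.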

| Structure (SMILES) | ED50 (Mus musculus [1]) | ED50 (Mus musculus [2]) | Block (Mus musculus [3]) | Block (Mus musculus [4]) | Block (Mus musculus [5]) | Block (Mus musculus [6]) | Block (Mus musculus [7]) | Block (Mus musculus [8]) | Block (Mus musculus [9]) | Block (Mus musculus [10]) | ED50 (Mus musculus [11]) | ED50 (Mus musculus [12]) | ED50 (Mus musculus [13]) | ED50 (Mus musculus [14]) |
| --- | --- | --- | --- | --- | --- | --- | --- | --- | --- | --- | --- | --- | --- | --- |
| CC1(C)OC2C3OC4(CCCCC4)O[C@@H]3CO[C@@]2(COS(N)(=O)=O)O1 (stereo partly specified) | inactive | > 400 mg/kg | 0% | 0% | 20% | 0% | 10% | 0% | 20% | 0% | – | – | – | – |
| NS(=O)(=O)OCC1(O)OC[C@@H](O)[C@@H](O)C1O (stereo partly specified) | – | – | – | – | – | – | – | – | – | – | inactive | – | – | – |
| NS(=O)(=O)OCC(c1ccccc1)c1ccccc1 | inactive | 147 mg/kg | 0% | 0% | 80% | 0% | 80% | 0% | 100% | 70% | – | – | – | – |
| NS(=O)(=O)OCCc1ccccc1 [SULFAMIC ACID PHENETHYL ESTER] | – | ~100 mg/kg | 100% | 70% | 100% | 90% | 70% | 20% | 80% | 100% | – | ~50 mg/kg | – | – |
| CC(=O)Nc1nnc(S(N)(=O)=O)s1 [ACETAZOLAMIDE] | – | 45 mg/kg | – | – | – | – | – | – | – | – | – | – | – | – |
| CC1(C)OC2[C@H](O)[C@H](O)CO[C@@]2(COS(N)(=O)=O)O1 (stereo partly specified) | inactive | – | 0% | – | 0% | 0% | 0% | 0% | 0% | 0% | – | – | inactive | – |
| CCCCCCCCCC1(C)OCC(COS(N)(=O)=O)O1 (stereo unspecified) | – | > 200 mg/kg | – | – | – | – | – | – | – | – | – | 319 mg/kg | – | – |
| NS(=O)(=O)OCC1CCCCO1 (stereo unspecified) | – | 154 mg/kg | – | – | – | – | – | – | – | – | – | 195 mg/kg | – | – |
| CN(C)S(=O)(=O)OC[C@@]12OC[C@H]3OC(C)(C)OC3C1OC(C)(C)O2 (stereo partly specified) | – | > 200 mg/kg | 30% | 50% | 80% | 30% | 30% | 30% | 80% | 40% | – | > 100 mg/kg | – | – |
| CC1(C)OC[C@@H]2O[C@@]3(COS(N)(=O)=O)OC(C)(C)OC3[C@@H]2O1 (stereo partly specified) | – | 150 mg/kg | 50% | 20% | 70% | 30% | 70% | 0% | 50% | 80% | – | 100 mg/kg | – | – |
| CC1(C)OC2C3OC(C)(C)O[C@]3(COC(N)=O)OC[C@H]2O1 (stereo partly specified) | – | – | – | – | – | – | – | – | – | – | – | – | – | inactive |

Source: ChEMBL document CHEMBL1123867, “Anticonvulsant O-alkyl sulfamates. 2,3:4,5-Bis-O-(1-methylethylidene)-beta-D-fructopyranose sulfamate and related compounds” (1987)
